The text below walks through data of ChEMBL document CHEMBL1275351, “Novel spirotetracyclic zwitterionic dual H(1)/5-HT(2A) receptor antagonists for the treatment of sleep disorders” (J Med Chem, 2010).

For orientation: Ki means a dissociation constant, usually derived from enzyme kinetics or from competition with a known ligand. One may read the IC50 as the concentration that inhibits the measured activity by half. Usually fraction unbound stands for the share of the substance not bound to proteins or other matrix. Lower therefore signals extensive binding. One may read the half-life as the time needed for the level to fall by half in the phase considered. For orientation: bioavailability means the share of a dose that reaches the circulation, judged against a reference dose that is usually intravenous. In general, Cmax refers to the maximum level reached in the sampled fluid or tissue.

Data set [1] deals with 5-hydroxytryptamine receptor 2A (Homo sapiens, UniProt P28223). Nature of the data set: Antagonist activity at human 5HT2A receptor expressed in HEK cells assessed as inhibition of intracellular calcium accumulation by aequorin assay. The class given is functional, cell-based, HEK293. Background: Calcium flux is commonly read through the fluorescence of an indicator in the cells.
5-hydroxytryptamine receptor 2A, sequence (P28223 whole entry): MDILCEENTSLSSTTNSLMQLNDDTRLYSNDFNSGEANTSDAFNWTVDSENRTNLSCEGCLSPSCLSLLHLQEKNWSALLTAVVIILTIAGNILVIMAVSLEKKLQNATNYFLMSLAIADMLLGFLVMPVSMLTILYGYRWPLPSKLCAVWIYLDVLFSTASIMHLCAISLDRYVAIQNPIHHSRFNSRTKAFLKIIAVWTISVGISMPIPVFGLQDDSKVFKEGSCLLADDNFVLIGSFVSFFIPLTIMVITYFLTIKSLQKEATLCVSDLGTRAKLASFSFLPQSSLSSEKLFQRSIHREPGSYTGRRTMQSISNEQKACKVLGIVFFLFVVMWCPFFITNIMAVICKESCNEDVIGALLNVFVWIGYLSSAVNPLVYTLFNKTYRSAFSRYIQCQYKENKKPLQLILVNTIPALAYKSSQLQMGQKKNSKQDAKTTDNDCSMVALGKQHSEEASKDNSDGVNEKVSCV

Data set [2] addresses Voltage-gated inwardly rectifying potassium channel KCNH2 (Homo sapiens, UniProt Q12809). Nature of the data set: Displacement of [3H]dofetilide from human ERG by scintillation proximity assay. For orientation: Loss of bound radioactivity is the signal in a displacement assay; it reports binding, not function.
The nature of data set [3]: Fraction unbound in rat blood. The class given is ADME, tissue-based.
The nature of data set [4]: Blood clearance in Sprague-Dawley rat at 0.5 mg/kg, iv and 1 mg/kg, po. In kind it is ADME, organism-based. The note with it: whole blood. In short, it runs like this: (§1)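 Male Sprague-Dawley rats, cassette dosing. Compounds were given as an iv bolus and as an oral suspension. Blood samples were taken at intervals up to 24 h, processed by protein precipitation and analysed by HPLC-MS/MS.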

Data set [5] can be described thus: Volume of distribution at steady state in Sprague-Dawley rat at 0.5 mg/kg, iv and 1 mg/kg, po. The note with it: in vivo, read-out: Vdss. The class given is ADME, organism-based. In a few lines: as §1
A short description of data set [6]: Half life in Sprague-Dawley rat at 0.5 mg/kg, iv and 1 mg/kg, po. The class given is ADME, organism-based. The note with it: in vivo. In short, it runs like this:
as §1

Data set [7] can be described thus: Oral bioavailability in Sprague-Dawley rat at 1 mg/kg. The class given is ADME, organism-based. The note with it: in vivo. In short, it runs like this: as §1
Data set [8] is described as follows: Ratio of drug level in brain to blood in Sprague-Dawley rat at 0.5 mg/kg, iv and 1 mg/kg, po. The class given is ADME, organism-based. The note with it: read-out: BBR. In a few lines:
(§2)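 Male Sprague-Dawley rats, cassette dosing, iv bolus or oral suspension. Blood and brain levels were measured by protein precipitation and HPLC-MS/MS. Brain:blood ratio was taken from AUC0-8h after oral dosing, or at 1 h after iv dosing for one compound.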

Data set [9] concerns Rattus norvegicus. Nature of the data set: Hypnotic activity in Sprague-Dawley rat assessed as non-rapid eye movement latency period at 1 mg/kg, po administered during active phase. In kind it is functional. In short, it runs like this: (§3)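 Male Sprague-Dawley rats (275-300 g) carried implanted telemetric EEG/EMG transmitters and were used 3 weeks after surgery. Oral dosing (2 mL/kg) was given 6 h after lights off (CT18) in a randomized crossover versus vehicle. Recording ran for 5 h in 10 s epochs scored by FFT. n = 8, mean ± SEM; one-way ANOVA with Dunnett's test.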

In data set [10] the test system is Rattus norvegicus. Nature of the data set: Hypnotic activity in Sprague-Dawley rat assessed as non-rapid eye movement sleep at 1 mg/kg, po administered during active phase. The class given is functional. In a few lines: as §3
The test system of data set [11] is Rattus norvegicus. In words: Hypnotic activity in Sprague-Dawley rat assessed as non-rapid eye movement sleep at 10 mg/kg, po administered during active phase. The class given is functional. In a few lines:
as §3

The test system of data set [12] is Rattus norvegicus. Nature of the data set: Hypnotic activity in Sprague-Dawley rat assessed as rapid eye movement latency period at 3 mg/kg, po administered during active phase. In kind it is functional. In short, it runs like this:
as §3

Data set [13] concerns Rattus norvegicus. Nature of the data set: Ex vivo displacement of [3H]ketanserin from 5HT2A receptor in Sprague-Dawley rat cerebral cortex at 1 mg/kg, po by imaging analysis. In kind it is functional. In short, it runs like this:
(§4)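 Rats were dosed orally (vehicle 0.5% HPMC) and brains removed 2 h later. 14 μm coronal sections were incubated with 1 nM [3H]ketanserin in 50 mM Tris-HCl with 10 mM MgCl2, pH 7.5, for 10 min at room temperature. Nonspecific binding with 10 μM mianserin. Phosphoimager read after 7 days; occupancy measured in cortex.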

A short description of data set [14]: Blood clearance in Sprague-Dawley rat at 1 mg/kg, iv and 3 mg/kg, po. The note with it: whole blood. In kind it is ADME, organism-based. In short, it runs like this:
as §1

A short description of data set [15]: Volume of distribution at steady state in Sprague-Dawley rat at 1 mg/kg, iv and 3 mg/kg, po. In kind it is ADME, organism-based. The note with it: in vivo, read-out: Vdss. In short, it runs like this: as §1
Data set [16] in a line: Half life in Sprague-Dawley rat at 1 mg/kg, iv and 3 mg/kg, po. In kind it is ADME, organism-based. The note with it: in vivo. In a few lines: as §1
Data set [17] can be described thus: Oral bioavailability in Sprague-Dawley rat at 3 mg/kg. The class given is ADME, organism-based. The note with it: in vivo. In a few lines: as §1
Data set [18] can be described thus: Ratio of drug level in brain to blood in Sprague-Dawley rat at 1 mg/kg, iv and 3 mg/kg, po. The class given is ADME, organism-based. The note with it: read-out: BBR. In short, it runs like this:
as §2

The nature of data set [19]: Cmax in Sprague-Dawley rat hypnotic model at 3 mg/kg, po administered during active phase measured after 2 hrs. The class given is ADME, organism-based. The arrangement: dose 3 mg/kg, route oral. The note with it: in vivo.
Data set [20] can be described thus: Plasma concentration at Tmax in Sprague-Dawley rat hypnotic model at 1 mg/kg, po administered during active phase. The class given is ADME, organism-based. The arrangement: dose 1 mg/kg, route oral.
Data set [21] in a line: Plasma concentration at Tmax in Sprague-Dawley rat hypnotic model at 3 mg/kg, po administered during active phase. The class given is ADME, organism-based. Further details: dose 3 mg/kg, route oral.
Data set [22] can be described thus: Plasma concentration at Tmax in Sprague-Dawley rat hypnotic model at 10 mg/kg, po administered during active phase. The arrangement: dose 10 mg/kg, route oral. In kind it is ADME, organism-based.
Data set [23] concerns Rattus norvegicus. In words: Ex vivo displacement of [3H]ketanserin from 5HT2A receptor in Sprague-Dawley rat cerebral cortex at 3 mg/kg, po by imaging analysis. The class given is functional. In a few lines: as §4
For data set [24], the system named is Rattus norvegicus. Nature of the data set: Ex vivo displacement of [3H]ketanserin from 5HT2A receptor in Sprague-Dawley rat cerebral cortex at 10 mg/kg, po by imaging analysis. In kind it is functional. In a few lines:
as §4

Data set [25] concerns Rattus norvegicus. Nature of the data set: Ex vivo displacement of [3H]pyrilamine from histamine H1 receptor in Sprague-Dawley rat cerebral cortex at 1 mg/kg, po by imaging analysis. The class given is functional. In short, it runs like this: (§5)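 Rats were dosed orally (vehicle 0.5% HPMC) and brains removed 2 h later. 14 μm coronal sections were incubated with 1 nM [3H]pyrilamine in 50 mM Tris-HCl, pH 7.5, for 10 min at room temperature. Nonspecific binding with 10 μM pyrilamine. Phosphoimager read after 7 days; occupancy measured in cortex.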

In data set [26] the test system is Rattus norvegicus. In words: Ex vivo displacement of [3H]pyrilamine from histamine H1 receptor in Sprague-Dawley rat cerebral cortex at 3 mg/kg, po by imaging analysis. In kind it is functional. In short, it runs like this: as §5
For data set [27], the system named is Rattus norvegicus. Nature of the data set: Ex vivo displacement of [3H]pyrilamine from histamine H1 receptor in Sprague-Dawley rat cerebral cortex at 10 mg/kg, po by imaging analysis. In kind it is functional. In short, it runs like this:
as §5

A short description of data set [28]: Cmax in Sprague-Dawley rat hypnotic model at 1 mg/kg, po administered during active phase measured after 2 hrs. The class given is ADME, organism-based. Further details: dose 1 mg/kg, route oral. The note with it: in vivo.

Voltage-gated inwardly rectifying potassium channel KCNH2, sequence (Q12809 whole entry): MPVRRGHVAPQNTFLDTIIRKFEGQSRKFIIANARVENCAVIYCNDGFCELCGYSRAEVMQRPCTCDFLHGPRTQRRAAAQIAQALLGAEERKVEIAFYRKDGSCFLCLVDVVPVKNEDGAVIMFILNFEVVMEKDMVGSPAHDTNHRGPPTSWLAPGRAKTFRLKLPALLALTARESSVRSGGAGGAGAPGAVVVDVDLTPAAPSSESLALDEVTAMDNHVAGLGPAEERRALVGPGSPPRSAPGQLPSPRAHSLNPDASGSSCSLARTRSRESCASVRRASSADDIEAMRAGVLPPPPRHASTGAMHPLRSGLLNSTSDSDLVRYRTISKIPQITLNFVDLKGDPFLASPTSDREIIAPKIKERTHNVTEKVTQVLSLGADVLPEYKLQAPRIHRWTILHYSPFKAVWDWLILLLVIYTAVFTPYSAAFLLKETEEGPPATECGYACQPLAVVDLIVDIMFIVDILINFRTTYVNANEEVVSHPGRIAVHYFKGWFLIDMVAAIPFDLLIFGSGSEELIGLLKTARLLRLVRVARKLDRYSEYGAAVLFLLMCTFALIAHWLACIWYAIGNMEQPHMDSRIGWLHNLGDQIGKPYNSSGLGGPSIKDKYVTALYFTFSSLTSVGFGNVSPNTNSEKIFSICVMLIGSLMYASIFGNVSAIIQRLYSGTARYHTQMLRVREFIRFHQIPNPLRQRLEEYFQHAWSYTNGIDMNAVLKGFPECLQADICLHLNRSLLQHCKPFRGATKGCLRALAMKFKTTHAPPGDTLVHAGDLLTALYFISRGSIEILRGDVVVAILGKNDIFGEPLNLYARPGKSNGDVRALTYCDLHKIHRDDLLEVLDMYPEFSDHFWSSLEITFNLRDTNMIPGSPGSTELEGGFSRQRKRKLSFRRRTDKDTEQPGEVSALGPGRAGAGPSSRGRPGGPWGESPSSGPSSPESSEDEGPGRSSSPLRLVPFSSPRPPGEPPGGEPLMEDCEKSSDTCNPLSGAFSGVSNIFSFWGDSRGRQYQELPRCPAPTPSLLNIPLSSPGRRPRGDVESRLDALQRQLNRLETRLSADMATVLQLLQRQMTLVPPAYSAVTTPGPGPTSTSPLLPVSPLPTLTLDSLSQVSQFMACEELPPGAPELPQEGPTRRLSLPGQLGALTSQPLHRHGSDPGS

For the molecule `O=C(O)C1CN(C2CCC3(Cc4ccccc4Oc4ccccc43)C2)C1` (stereo unspecified), the Ki in [1] was 0.0316 µM. In [2], this molecule had an IC50 of over 50.1 µM. The fraction unbound in [3] was found to be 0.171. The molecule also returned a clearance in data set [4] of 0.78 L/h/kg. Moreover, in [5], the Vd was 1.9 L/kg. The same molecule showed a half-life in data set [6] of 1.9 h. The bioavailability in data set [7] was determined as 100%. Besides, the Kp in data set [8] stood at 0.2. Also, the Time with Rattus norvegicus [9] is listed as 37.8 min; with Rattus norvegicus [10] it was 107.3 min; in the data set with Rattus norvegicus [11], 139.5 min; in the data set with Rattus norvegicus [12], 77.7 min.
In the case of `O=C(O)C1CN(C2CC[C@]3(Cc4ccccc4Cc4ccccc43)C2)C1` (stereo partly specified), the Activity in the data set with Rattus norvegicus [13] is listed as 0.9%; in the data set on Rattus norvegicus [23], 24%; in the data set on Rattus norvegicus [24], 47%; in the data set on Rattus norvegicus [25], 16%; with Rattus norvegicus [26] it was 45%; with Rattus norvegicus [27], 66%. For the same molecule, in data set [1], the Ki is 0.0158 µM. The molecule also had an IC50 in [2] of over 50.1 µM. This molecule also displayed a fraction unbound in data set [3] of 0.12. In data set [14], the clearance was found to be 0.54 L/h/kg. For the same molecule, in [15], the Vd was 2.1 L/kg. For the same molecule, the half-life in data set [16] was 3.1 h. Moreover, the bioavailability in [17] was 54%. In addition, in data set [18], the Kp was found to be 0.1. Further, the Time in the data set on Rattus norvegicus [9] stood at 58.1 min; in the data set on Rattus norvegicus [10], 87.4 min; with Rattus norvegicus [11], 130.5 min; in the data set on Rattus norvegicus [12] it was 81.6 min. Moreover, the Cmax in data set [19] is 0.626 µg/mL; in data set [20], 0.127 µg/mL; in data set [21], 0.417 µg/mL; in [22], 1.22 µg/mL.
Regarding `O=C(O)C1CCN(C2CC[C@]3(Cc4ccccc4Cc4ccccc43)C2)CC1` (stereo partly specified), the Activity in the data set with Rattus norvegicus [13] is recorded as 0%; with Rattus norvegicus [23], 5.6%; in the data set on Rattus norvegicus [24], 18%; in the data set on Rattus norvegicus [25], 30%; with Rattus norvegicus [26], 35%; with Rattus norvegicus [27] it was 55%. Besides, the Ki in data set [1] is 0.0794 µM. In addition, the IC50 in data set [2] was over 63.1 µM. Further, the fraction unbound in data set [3] came out at 0.182. The clearance in [4] is 1.26 L/h/kg. Further, the Vd in [5] amounted to 2.9 L/kg. The same molecule gave a half-life in [6] of 1.9 h. In data set [7], this molecule gave a bioavailability of 65%. In [8], the Kp was 0.5. For the same molecule, the Time amounted to 69.8 min in the data set with Rattus norvegicus [9], 84.7 min in the data set on Rattus norvegicus [10], 104 min with Rattus norvegicus [11] and 77.9 min in the data set on Rattus norvegicus [12]. For the same molecule, the Cmax in data set [28] came to 0.216 µg/mL; in [20], 0.119 µg/mL; in [21], 0.303 µg/mL; in data set [22], 0.755 µg/mL.
